Assay results from ChEMBL document CHEMBL1129282, “High-affinity partial agonist imidazo[1,5-a]quinoxaline amides, carbamates, and ureas at the gamma-aminobutyric acid A/benzodiazepine receptor complex” (J Med Chem, 1996).
Activity calls are given as the source filed them.

Experiments:
Rattus norvegicus [1] = test: Antagonistic activity against metrazole-induced clonic convulsions in rat after ip injection; assay type: functional
[2] = biological target: GABA-A receptor; anion channel (Rattus norvegicus) (UniProt O09028+P15431+P18506+P18508+P19969+P20236+P23574+P23576+P28471+P28473+P30191+P62813+P63079+P63138+Q91ZM7+Q9ES14); settings: Brain, Brain membranes
[3] = biological target: GABA-A receptor; anion channel; test: Inhibition of [3H]flunitrazepam binding to GABA-A receptor of rat cortical membranes; assay type: cell membranes, Membrane
Mus musculus [4] = test: Ethanol potentiation activity was measured as loss of righting reflex in male CF-1 mice after oral administration; assay type: functional
Mus musculus [5] = test: Ethanol potentiation activity was measured as loss of traction response in male CF-1 mice after oral administration; assay type: functional
Mus musculus [6] = organism: Mus musculus; test: Acute electroshock physical dependence activity was evaluated; IA=Inactive; assay type: functional, organism-based
Summary of the method: (§1)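 Male CF-1 mice, 10/group, dosed sc twice daily (0800, and 1600 at twice the 0800 dose) for 3 days. 24 h after last dose, iv flumazenil 2.5 mg/kg in 5% aqueous N,N-dimethylacetamide. Electroshock seizure threshold (MA50) measured 5 min later versus saline-treated, flumazenil-injected controls. Compound scored active if threshold lowered beyond control interval.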

Mus musculus [7] = test: In vivo antagonistic activity against benzodiazepine in mice after ip administration; assay type: functional
Summary of the method: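 Male CF-1 mice injected ip simultaneously with triazolam 1 mg/kg and test compound starting at […], in 0.25% aqueous methyl cellulose. Loss of traction scored 15 min later. Absence of triazolam effect indicated antagonism; lower doses at 0.5 log intervals then tested to establish ED50.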

Rattus norvegicus [8] = organism: Rattus norvegicus; test: In vitro [36Cl]-uptake in rat cerebrocortical synaptoneurosomes; assay type: functional; design: unit not given here
Summary of the method: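 Rat cerebrocortical synaptoneurosomes (1 mg protein) preincubated 5 min at 30 °C, then mixed with medium containing 0.2 µCi Na36Cl/mL, 118 mM NaCl, 5 mM KCl, 1.8 mM MgSO4, 20 mM Hepes/Tris pH 7.0, ± drug (methanol ≤0.4%). Uptake stopped after 5 s with ice-cold buffer, rapid filtration, four washes, radioactivity counted.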

Mus musculus [9] = organism: Mus musculus; test: Acute electroshock physical dependence activity was evaluated; A=Active; assay type: functional, organism-based; summary of the method: as §1

Compound | [35S] TBPS shift [2] | Ki [3] [nM] | ED50 (Rattus norvegicus [1]) [mg/kg] | ED50 (Mus musculus [4]) [mg/kg] | ED50 (Mus musculus [5]) [mg/kg] | Activity (Mus musculus [6]) | ED50 (Mus musculus [7]) [mg/kg] | 36Cl- uptake (Rattus norvegicus [8]) | Activity (Mus musculus [9])
CC(=O)N1c2ccccc2-n2cnc(-c3noc(C4CC4)n3)c2C1(C)C | 0.7 | – | 30 | – | – | – | – | – | –
CC(C)NC(=O)N1Cc2c(-c3noc(C4CC4)n3)ncn2-c2ccccc21 | 1.1 | 3.4 | 11 | – | – | – | – | – | –
O=C(Sc1ccccc1)N1Cc2c(-c3noc(C4CC4)n3)ncn2-c2ccccc21 | 1.1 | 11 | > 50 | – | – | – | – | 0.5 | –
O=C(N1Cc2c(-c3noc(C4CC4)n3)ncn2-c2ccccc21)C(F)(F)F | 0.73 | 143 | 35 | – | – | – | – | – | –
O=C(N1CCCC1)N1Cc2c(-c3noc(C4CC4)n3)ncn2-c2cccc(Cl)c21 | 0.6 | – | > 50 | – | – | – | – | 0.56 | –
CSC(=O)N1c2ccccc2-n2cnc(-c3noc(C4CC4)n3)c2C1(C)C | 0.8 | 5.1 | > 50 | – | – | – | – | 1 | –
CNC(=O)N1c2ccccc2-n2cnc(-c3noc(C4CC4)n3)c2C1(C)C | 0.71 | 21 | > 50 | – | – | – | – | 0.67 | –
CN(C)C(=O)N1Cc2c(-c3noc(C4CC4)n3)ncn2-c2ccc(Cl)cc21 | 0.88 | 3.7 | – | – | – | – | – | – | –
NC(=O)N1Cc2c(-c3noc(C4CC4)n3)ncn2-c2ccccc21 | 0.61 | 7.2 | 13 | – | – | – | – | 0.75 | –
CN(C)C(=O)N1c2cc(Cl)ccc2-n2cnc(-c3noc(C4CC4)n3)c2C1(C)C | 0.79 | 3.1 | 7.4 | 17 | 3 | – | – | 1.33 | Active
COC(=O)N1c2ccccc2-n2cnc(-c3noc(C4CC4)n3)c2C1(C)C | 0.8 | – | > 50 | – | – | – | – | 0.4 | –
CC(C)(C)c1nc(-c2ncn3c2CN(C(=O)N2CCCC2)c2ccccc2-3)no1 | 0.76 | 14.7 | 18 | – | – | – | – | 1.2 | –
CC1(C)c2c(-c3noc(C4CC4)n3)ncn2-c2ccc(Cl)cc2N1C(=O)N1CCCC1 | 0.67 | 3.3 | 35 | > 30 | 0.2 | inactive | 9 | 1.04 | –
CC1(C)c2c(-c3noc(C4CC4)n3)ncn2-c2ccccc2N1C(N)=O | 0.6 | 86 | > 50 | – | – | – | – | 0.22 | –
CN(C)C(=O)N1c2ccccc2-n2cnc(-c3noc(C4CC4)n3)c2C1(C)C | 0.97 | 3.1 | > 50 | – | – | – | – | 0.34 | –
O=C(Nc1ccccc1)N1Cc2c(-c3noc(C4CC4)n3)ncn2-c2ccccc21 | 1.3 | 16 | > 50 | – | – | – | – | 0.29 | –
CC(C)(C)OC(=O)N1Cc2c(-c3noc(C4CC4)n3)ncn2-c2ccccc21 | 2.9 | – | 0.06 | – | – | – | – | – | –

The remaining molecules from weak to strong by Ki [3], led by results:

[35S] TBPS shift [2] | Ki [3] [nM] | Compound | ED50 (Rattus norvegicus [1]) [mg/kg] | ED50 (Mus musculus [4]) [mg/kg] | ED50 (Mus musculus [5]) [mg/kg] | Activity (Mus musculus [6]) | ED50 (Mus musculus [7]) [mg/kg] | 36Cl- uptake (Rattus norvegicus [8]) | Activity (Mus musculus [9])
0.84 | 2.9 | CC1(C)c2c(-c3noc(C4CC4)n3)ncn2-c2ccccc2N1C(=O)N1CCCC1 | > 50 | – | – | – | – | 0.5 | –
0.95 | 2.8 | CNC(=O)N1Cc2c(-c3noc(C4CC4)n3)ncn2-c2ccccc21 | 11 | 11 | 2.7 | – | 22 | 0.53 | Active
1.1 | 2.1 | CCSC(=O)N1Cc2c(-c3noc(C4CC4)n3)ncn2-c2ccccc21 | 1.3 | – | – | – | – | 1.1 | –
1.1 | 1.8 | CC(C)OC(=O)N1Cc2c(-c3noc(C4CC4)n3)ncn2-c2ccccc21 | 1.9 | – | – | – | – | – | –
0.7 | 1.5 | COC(=O)N1Cc2c(-c3noc(C4CC4)n3)ncn2-c2ccccc21 | 4.4 | – | – | – | – | – | –
0.92 | 1.3 | CSC(=O)N1Cc2c(-c3noc(C4CC4)n3)ncn2-c2ccccc21 | 6.2 | > 30 | 0.3 | – | > 30 | 0.73 | Active
0.69 | 1.1 | CC(C)c1nc(-c2ncn3c2CN(C(=O)N2CCCC2)c2ccccc2-3)no1 | 11 | > 30 | 17 | inactive | > 30 | 0.4 | –
0.92 | 1.1 | O=C(c1ccc[nH]1)N1Cc2c(-c3noc(C4CC4)n3)ncn2-c2ccccc21 | 4.4 | – | – | – | – | 1.1 | –
0.27 | 1.1 | O=C(c1ccccn1)N1Cc2c(-c3noc(C4CC4)n3)ncn2-c2ccccc21 | > 50 | – | – | – | – | – | –
0.93 | 1.1 | O=C(N1CCCC1)N1Cc2c(-c3noc(C4CC4)n3)ncn2-c2ccc(Cl)cc21 | 0.6 | > 30 | 0.4 | inactive | > 30 | – | –
0.84 | 0.89 | CN(C)C(=O)N1Cc2c(-c3noc(C4CC4)n3)ncn2-c2cccc(F)c21 | 21 | > 30 | 3 | – | 4 | 0.6 | Active
0.82 | 0.85 | CCN(CC)C(=O)N1Cc2c(-c3noc(C4CC4)n3)ncn2-c2ccccc21 | 15 | > 30 | > 30 | inactive | 4 | 0.62 | –
0.84 | 0.81 | O=C(N1CCOCC1)N1Cc2c(-c3noc(C4CC4)n3)ncn2-c2ccccc21 | 0.84 | – | – | – | – | 0.15 | –
0.62 | 0.71 | CN(C)C(=O)N1Cc2c(-c3noc(C4CC4)n3)ncn2-c2cccc(Cl)c21 | > 50 | – | – | – | – | 0.83 | –
0.39 | 0.65 | CCc1nc(-c2ncn3c2CN(C(=O)N2CCCC2)c2ccccc2-3)no1 | > 50 | – | – | – | – | 0.25 | –
1 | 0.64 | O=C(N1CCCC1)N1Cc2c(-c3noc(C4CC4)n3)ncn2-c2cccc(F)c21 | > 50 | – | – | – | – | 0.59 | –
0.99 | 0.61 | CN(C)C(=O)N1Cc2c(-c3noc(C4CC4)n3)ncn2-c2ccc(F)cc21 | – | – | – | – | – | 0.95 | –
1.25 | 0.56 | O=C(N1CCCC1)N1Cc2c(-c3noc(C4CC4)n3)ncn2-c2ccc(F)cc21 | > 50 | – | – | – | – | 0.69 | –
0.41 | 0.45 | O=C(N1CCCC1)N1Cc2c(-c3noc(C4CC4)n3)ncn2-c2ccccc21 | 0.24 | – | – | – | – | 0.5 | –
0.98 | 0.43 | O=C(c1ccco1)N1Cc2c(-c3noc(C4CC4)n3)ncn2-c2ccccc21 | 21 | – | – | – | – | 0.55 | –
